Yeast lifespan up: yeast lifespan extension. S. cerevisiae growth with nicotinamide, OD615; deaD strain in restrictive glucose medium. inhibition of the nicotinamide effect, % at 10 µM. 130,000 compounds, 0.68% hits. AID 775;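 active = inhibition above a set limit, placed 3 SD over the median of all compounds, cut at about 26% in these data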;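 note: 0% = nicotinamide-treated wells and 100% = cells grown without nicotinamide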
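Assay system: engineered S. cerevisiae DeaD replicative-lifespan strain, galactose-grown log-phase cells; Buffer or medium: CSMM-D glucose medium, restrictive; Probe or stimulus: nicotinamide 1.5 mM; Compound: single dose 10 µM compound, 0.25% DMSO; Schedule: 4 h preincubation then 48 h treatment at 30 °C; Technique: OD615 measurement.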
RAM network inh: blocks the yeast RAM network | inhibition, % at 50 µM | S. cerevisiae dse1pr::URA3 reporter, 5-FOA growth OD615, 2 d; analog-sensitive cbk1-as2 kinase mutant strain | 190,000 compounds, 1.8% hits | AID 868;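 active = inhibition above a set limit, 3 SD over mean compound inhibition, cut at about 8.4% in these data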;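 note: 0% = DMSO-only wells with no growth and 100% = 10 µM 1-NA-PP1 full growth; inhibition rescues growth on 5-FOA so higher OD means more RAM inhibition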
BB579 growth dn: chemicals that inhibit yeast BB579 growth in restrictive medium (lifespan-shortening candidates) | S. cerevisiae BB579 growth, OD615, 48 h | inhibition, % at 10 µM | 140,000 compounds, 0.51% hits;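 active = inhibition above a set limit, 3 SD over the mean compound inhibition, cut at about 44% in these data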
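System: DeaD yeast strain BB579; buffer or medium: CSMM-D dextrose restrictive medium; technique: OD at 615 nm; schedule: 4 h cell preincubation, 48 h compound exposure, 30 °C humidified; doses: single 10 µM dose; controls: amphotericin B 10 µg/mL, positive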
Phagocytosis inh: blocks phagocytosis by macrophages; J774A.1 macrophage IgG-bead phagocytosis, imaging; inhibition, % at 5 µM; 110,000 compounds, 0.07% hits; AID 1029;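 active = inhibition above the mean of the plate negative controls plus 5 SD, cut at about 13% in these data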;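 note: phagocytic index as fraction of beads internalized from green versus red external bead signal; plate controls were DMSO negative control for no effect and cytochalasin-D positive control for full effect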
RAM 5-FOA: RAM network inhibitors in efflux-deficient yeast. shares compounds with RAM network inh. S. cerevisiae efflux-deficient reporter strain, 5-FOA growth OD615, 2 days. max inhibition, %. 1,200 tested, under 10 active. AID 1305; call rule not given here;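 note: plate controls were vehicle for no effect and reference inhibitor for full effect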
Active calls of the source: *; nt = no result given. Shown are actives, neighbours in structure and some others; about 2.7% of the full set was active somewhere.

SMILES	Yeast lifespan up	RAM network inh	BB579 growth dn	Phagocytosis inh	RAM 5-FOA
CCN(CC)S(=O)(=O)c1cccc(C(=O)OCC(=O)c2ccc3c(c2)OCCO3)c1	7	14*	-49	0	5
CCCC(=O)N1CCN(c2ccc([N+](=O)[O-])cc2Cl)CC1	-6	0	-23	-3	nt
Cc1ccc(S(=O)(=O)NCCSc2nnnn2-c2ccccc2)cc1	nt	2	-8	nt	nt
Cc1ccc(NC(=O)C2CC(=O)n3ncnc3N2)cc1C (configuration not stated)	nt	0	nt	nt	nt
Cc1cc(NC(=O)c2ccccc2F)nc2c1c(=O)oc1ccccc12	nt	4	nt	nt	nt
COc1ccc(S(=O)(=O)N2CCC(C(=O)NCCc3ccccc3)CC2)cc1OC	-2	2	-9	-2	nt
Cc1cccc(OCC(=O)O/N=C(\N)Cc2ccc([N+](=O)[O-])cc2)c1	nt	18*	nt	nt	2
CCN(CCNC(=O)c1cc(C)nn1-c1ccccc1)c1ccccc1	-6	0	-10	0	nt
COc1ccc(-c2c/c(=N\c3nc(-c4ccccc4)c(C)s3)c3ccccc3o2)cc1O	-4	11*	-33	nt	2
CSc1nc2ccccc2cc1/C=C(\C#N)c1cccc(C)c1	-10	13*	-19	nt	5
COC(=O)c1sc(S(=O)(=O)N2CCC(C(=O)O)CC2)c(C(=O)OC)c1C	-17	0	-1	-1	nt
O=C(COC(=O)CC(c1ccccc1)c1ccccc1)Nc1ccc(F)c(F)c1	nt	12*	nt	nt	2
Cc1ccc2nc3sc(C(=O)Nc4c(C)[nH]c(=O)[nH]c4=O)c(N)c3cc2c1	6	8	-18	-4	nt
COc1ccccc1NC(=O)c1ccc(NC(=O)COC(=O)CCC2CCCC2)cc1	-3	14*	-32	-10	3
CSC1=N/C(=C\c2cccc(F)c2)C(=O)S1	4	5	-42	1	nt
CC(=O)c1c(C)oc2ccc(N(C(C)=O)S(=O)(=O)c3cccc([N+](=O)[O-])c3)cc12	nt	4	nt	nt	nt
O=c1[nH]n(-c2cccc3cccnc23)c(=O)c2ccccc12	-3	0	-36	nt	nt
CC(C)OCCCNC(=O)c1c(N)n(/N=C/c2ccccn2)c2nc3ccccc3nc12	-10	12*	-13	0	8
Cc1cccc2nc(-c3cccc(NC(=O)c4ccc(Cl)cc4)c3)cn12	-5	0	-52	nt	nt
CCCCC1(Cc2cccc([N+](=O)[O-])c2)C(=O)N(c2ccccc2)N(c2ccccc2)C1=O	9	13*	-44	0	5
CCn1c(SCc2nc3ccccc3c(=O)[nH]2)nc2ccccc21	nt	12*	nt	nt	5
CCn1c(=O)c(C(=O)NCCc2ccccc2)c(O)c2ccccc21	-1	12*	-38	-5	4
CN(C)c1oc(-c2ccc(OCc3ccccc3)cc2)nc1C#N	-20	14*	-24	-2	3
O=c1oc2ccccc2cc1-c1cn2ccccc2n1	nt	1	nt	nt	nt
Cc1cccc2nc(C(F)(F)F)nc(=O)n12	-30	0	-22	0	nt
SMILES	Yeast lifespan up	RAM network inh	BB579 growth dn	Phagocytosis inh	RAM 5-FOA
COC(=O)c1ccc(C(=O)OC)c(NC(=O)N2c3ccccc3Sc3ccccc32)c1	-3	5	-35	-1	nt
O=C(CSc1ccc(Cl)cc1)N1CCN(c2ccc([N+](=O)[O-])cc2Cl)CC1	-2	14*	-21	1	5
CCc1nnc(NC(=O)CCn2cnc3ccccc3c2=O)s1	nt	1	nt	nt	nt
CC(C)N(Cc1nc(-c2ccc(Cl)cc2)no1)C(=O)/C=C/c1ccccc1	-2	12*	-60	-8	2
CCOc1cc(C2NN=C(c3ccccc3)S2)ccc1OCc1ccccc1Cl (configuration not stated)	-25	13*	-60	nt	4
CCCC(=O)C1=C(O)C(C(=O)OC)C(C)(C)CC1=Nc1cccc2ccccc12 (configuration not stated)	nt	12*	-2	nt	4
Cc1cccc(NC(=S)NCCC(c2ccccc2)c2ccccc2)c1	2	7	32	3	nt
COc1ccc(C(=O)OCC(=O)c2ccc(C3CCCCC3)cc2)cc1	1	11*	-25	0	11
N=C(SC1CC(=O)N(c2ccc(F)cc2)C1=O)N1N=C(c2ccccc2)CC1c1ccccc1 (configuration not stated)	nt	1	nt	nt	nt
CCCCCCn1c(=O)c(C(=O)N/N=C/c2cccc(F)c2)c(O)c2ccccc21	nt	16*	nt	nt	5
CC(C)OC(=O)/C(C#N)=C/c1cn(Cc2ccccc2)c2ccccc12	-1	16*	-46	nt	6
Cc1cc(=O)oc2cc(OC(=O)c3nn(C(C)C)c(=O)c4ccccc34)ccc12	0	6	-33	-10	nt
CCCCn1c(SCc2nc3ccccc3s2)nc2ccccc2c1=O	6	13*	-38	-14	3
CCOC(=O)c1c(NC(=O)CSC(=S)N2CCOCC2)sc(C)c1C	2	7	-13	-4	nt
O=C(O)c1ccc(Cl)c(S(=O)(=O)Nc2cccc(C(=O)Nc3cccc(C(F)(F)F)c3)c2)c1	nt	12*	nt	nt	3
CCCSc1nc(NCc2ccco2)c2c3c(sc2n1)COC(C)(C)C3	-22	13*	-31	nt	7
O=C(COC(=O)CCc1c[nH]c2ccccc12)NC(c1ccccc1)c1ccccc1	-5	17*	-22	-2	2
CC(/C=C1\SC(=S)N(NC(=O)c2ccc(C)cc2)C1=O)=C\c1ccccc1	-15	6	-15	nt	nt
COc1ccc(-c2noc(CCC(=O)N3CCN(c4cc(C)ccc4C)CC3)n2)cc1	-17	4	-25	nt	nt
O=C(CN1CCCC1=O)NC1(C(F)(F)F)NC(=O)N(Cc2ccccc2)C1=O (configuration not stated)	-17	2	18	0	nt
CC(/C=C1\SC(=S)N(C(C(=O)O)C(C)C)C1=O)=C\c1ccccc1 (configuration not stated)	nt	18*	nt	nt	4
CCCCCOc1ccc(CSc2ncn[nH]2)cc1	nt	24*	-26	nt	1
CCCCCCn1nc(C(=O)OCC(=O)NC2CCS(=O)(=O)C2)c2ccccc2c1=O (configuration not stated)	nt	-1	nt	nt	nt
CO/N=C/C(C#N)=C/c1cc(C(=O)c2ccccc2)cn1C	nt	3	nt	nt	nt
CCCc1cc(=O)[nH]c(SCc2nc3ccccc3s2)n1	-15	4	-20	nt	nt
Cc1cnc(NC(=O)c2c(O)c3cccc4c3n(c2=O)CCC4)s1	10	0	-14	0	nt
O=C(Nc1ccc(F)cc1)c1sccc1SCc1cccc(C(F)(F)F)c1	-16	14*	-41	0	3
CO/N=C/c1ccc(Sc2ccccc2)c([N+](=O)[O-])c1	-10	1	-28	0	nt
CC(C)SCCCCOc1ccc2ccccc2c1	-13	12*	-58	-4	3
